Measurements taken from the RNAGym collection of RNA variant scans (doi:10.1126/science.aae0568).
Fewer inactive variants are shown than the library holds.

B1: tRNA (parent)
chain: GUUCCGUUGGCGUAAUGGUAACGCGUCUCCCUCCUAAGGAGAAGACUGCGGGUUCGAGUCCCGUACGGAACG

Variants of: B1
Assay: yeast fitness relative to wild type (ratio to wild type); higher = fitter; tRNA-Arg(CCU), competitive growth, 37 C, YPD
How it was run: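 Variants of the tRNA-Arg(CCU) gene were chemically synthesised with a 3% per-site mutation rate across 69 sites and placed at the native genomic locus in Saccharomyces cerevisiae. Six parallel replicates of the pooled strains were competed in YPD at 37°C for 24 hours, and gene amplicons from the start and end populations were read by 100-nucleotide paired-end sequencing. Darwinian fitness relative to wild type was derived from changes in genotype frequencies. Genotypes required ≥ 100 starting reads, and estimates < 0.5 were set to 0.5.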

| Variant | yeast fitness |
| --- | --- |
| GUUCCGUUGGCGUAAUGGUUACGCGUCUCCCUCCUAAGGAGAAGACUGCAGGUUCGUGUGCCGUUCGGAACG | 0.531 |
| GUUCCGUUGGCGUAAUGGUUACGCGUCUCCCACCUAAGGAGAAGACUGCGGGUUCGAGUCCCGUAUGGAACG | 0.554 |
| GUUCCGUUGGCGUAAUGGUUACGCGUCGCCCGCGUAAGGAGAAGACUGCGGGUUCGAGUCCCGUACGGAACG | 0.513 |
| GUUCCGUUGGCGUAAUGGUUACGCAUCUCCCUCCUAAGGAGAAGACUGCGGGUUCGAGUCCCGUACGGUACG | 0.838 |
| GUUCCGUUGGCGUAAUGGUUACGCGUCUCCCUCCUAAGGAGAAGACUGCAGGUUCGAGUGCCGUACGGAACG | ≤ 0.5 |
| GUUCCGUUGGCGUAAUGGUUACGCGUCCCUCUCCUAAGGAGAGGACUGCGGGUUCGAGUCCCGUACGGAACG | ≤ 0.5 |
| GUUCCGUUGGCGUAAUGGUUACGCGUCUCCCUCCUAAGGAGAAGACUGCGGGUUCGAGUCCCGUACCGAACG | 0.732 |
| GUUCCGUUGGCGUAAUGGUUACGCGUCUCCCUCCUAAGGAGAAGACUGCGGGUUCGAGUCCCGUACAGAACG | 0.657 |
| GUUCCGUUGGCGUAAUGGUUACGCGUCUCCCUCCUAACGAGAAGACUGCCGGUUCGAGUCCCGUCCGGAACG | ≤ 0.5 |
| GUUCCGUUGGCGUAAUGGUUACGCGUCUCCCUCCUAAGGAGAAGACUGGGGGUUCGAGUCCCGUACGGAACG | 0.752 |
| GUUCCGUUGGCGUAAUGGUUACGCGUCUCCCUCCUAAGGACAAGAUUGCGGGUUCGAGUCCCGUAAGGAACG | ≤ 0.5 |
| GUUCCGUUGGCGUAAUGGUUACGCGUCUCCCUCCUAAGGAGAAGACUGCGGGUUCGAGUCCUGGACGGAACG | 0.603 |
| GUUCCGUUGGCGUAAUGGUUACGCGUCUCCCUCCUAAGGAGAAGACUGCGCGUUCGAGUCCCGUGCGGAACG | ≤ 0.5 |
| GUUCCGUUGGCGUAAUGGUUACGCGUCCCCCUCCUAAGGUGAAGACUGCGGGUUCGAGUCCGGUACGGAACG | 0.533 |
| GUUCCGUUGGCGUAAUGGUUACACGUCUCCCUCCUAAGGAGAAGACUGUGGGUUCGAGUCCCGUACGGAACG | 0.609 |
| GUUCCGUUGGCGUAAUGGUUACGCCUCUCCCUCCUAAGGAGAAGACUGCGGGUUCGAGUCCCGUACGGAACG | 0.885 |
| GUUCCGUUGGCGUAAUGGUUACGCGUCGCUCGCGUAAGGAGAAGACUGCGGGUUCGAGUCCCGUACGGAACG | ≤ 0.5 |
| GUUCCGUUGGCGUAAUGGUUACGCGUCCCCCUCCUAAGGAGAAGACUGCGGGUUCGAGUCCCGUACGGCACG | 0.699 |
| GUUCCGUUGGCGUAAUGGUUACGCGUCUCCCUCCUAACGAGAAGACUGCGGGUUCGAGUCCCGUACGUAACG | ≤ 0.5 |
| GUUCCGUUGGCGUAAUGGUUACGCGUCUCCCUCCUAAGGAGAAGACUCCGGGCUCGAGUCCCGUACGCAACG | ≤ 0.5 |
| GUUCCGUUGGCGUAAUGGUUACGCGUCUCCCUCCUAAGGAGAACACUGCGGGUUCGAGUACCGUACGGAACG | 0.617 |
| GUUCCGUUGGCGUAAUGGUUACGCGUCUCCCUCCUAAGGAGAAGACAGCGGGUUCGAGUCCCGUACGGACCG | 0.536 |
| GUUCCGUUGGCGUAAUGGUUACGCGUCUCCCUCCUAAGGAGAAGACUGCGGGUUUGCGUCCCGUACGGAACG | ≤ 0.5 |
| GUUCCGUUGGCGUAAUGGUUACGCGUCUCCCUCCUAAGGACAAGACUGCGGGUUCGAGUCCCGUACGGAACG | 0.753 |
| GUUCCGUUGGCGUAAUGGUUACGCGUCUCCCUCCUAAAGAGAAGACUGCGGGUUCGUGUCCCGUACGGAACG | ≤ 0.5 |

| Variant | yeast fitness |
| --- | --- |
| GUUCCGUUGGCGUAAUGGUUACGCGUCUCCCACCUAAGGAGAAGACUGCGGGUUCGAGUCCCGUACCGAACG | 0.543 |
| GUUCCGUUGGCGUAAUGGUUACGCGUCUCCCUCCUAAGGACAAGACUGCGCGUUCGAGUCCGGUACGGAACG | 0.735 |
| GUUCCGUUGGCGUAAUGGUUACGCGUCACCUUCCUAAGGAGAAGACUGCGGGUUGGCGUCCCGUACGGAACG | ≤ 0.5 |
| GUUCCGUUGGCGUAAUGGUUACGCGUCUCCCUCCUAAGCGGAAGACUGUGGGUUGGAGUCCCGUACGGAACG | ≤ 0.5 |
| GUUCCGUUGGCGUAAUGGUUACGCGUCUCCCGCCAAAGGAGAAGACUGCGGGUUCGAGUCCUGUACGGCACG | ≤ 0.5 |
| GUUCCGUUGGCGUAAUGGUUACGCGUCUCCCUCCUAAGGAGAAGACUGCGGAUUCGAGUCCCGUACGGAACG | 0.759 |
| GUUCCGUUGGCGUAAUGGUUACGCGUCUCCCUCCUAAGGAGAAGACAGCGGGCUCGAGUCCCGUACGGAACG | 0.532 |
| GUUCCGUUGGCGUAAUGGUUACGCGUCACCCUUCUAAGGAGAAGACUGCGGGUUCGAGUCCCGUACGGAACG | ≤ 0.5 |
| GUUCCGUUGGCGUAAUGGUUACGCGACUCCCUCCUAAGGAGAAGACUGCGGGUUUGAGUCCCGUACGGAACG | 0.747 |
| GUUCCGUUGGCGUAAUGGUUACGCAUCUCCCUCCUAAGGAGAAGACUGCGGGUUCGAGUCCCGUACUGAACG | 0.673 |
| GUUCCGUUGGCGUAAUGGUUACGCAUGUCCCUCCUAAGGAGAAGACUGCGGGUUCGAGUCCCGUACAGAACG | 0.542 |
| GUUCCGUUGGCGUAAUGGUUACGCGUCUCCCUCCUAAGGAGAAGACUGCGGGUUCGAGUCCCGUAUGGAUCG | 0.646 |
| GUUCCGUUGGCGUAAUGGUUACGCCUCUCCCUCCUAAGGAGAAGACUGGGGGUUCGAGUCCCGUCCGGAUCG | ≤ 0.5 |
| GUUCCGUUGGCGUAAUGGUUACGCGCCUCACUCCUAAGGAGAAGACAGCGGGUUCGAGUCCCGUUCGGAACG | ≤ 0.5 |
| GUUCCGUUGGCGUAAUGGUUACGCGUCUCCCUCCUAAGGAGAAGACUGCAGGUUCGAGCCCCGUACGGAACG | 0.619 |
| GUUCCGUUGGCGUAAUGGUUACGCGUCUCCCUCCUAAGGAGAAGACUGCGGGUUCGAGUCCCGUAAGGAACG | 0.612 |
| GUUCCGUUGGCGUAAUGGUUACGCCUCUCCCUCCCAAGGAGAAGACUGCGGGUUCGAGUGCCGUACGGAACG | ≤ 0.5 |
| GUUCCGUUGGCGUAAUGGUUACGCGUCUCCCUCCUAAGGAGAAGACUGCCGGUUCGAGUCCCGUACGGAACG | 0.638 |
| GUUCCGUUGGCGUAAUGGUUACCCGUCUCCCUCCUAAGGAGAAGACUGCGGGAUUGAGUCCCGUACGGAACG | ≤ 0.5 |
| GUUCCGUUGGCGUAAUGGUUACGCGUCUCCCCCCUAAGGAGAGGACUGCGGGUUCGAGUCCCGUACGGAACG | 0.659 |
| GUUCCGUUGGCGUAAUGGUUACGCGUCUCCCUCCUAAGGAGAAGACUGCGGGUUCGAGUCCCGUACGUAACG | 0.792 |
| GUUCCGUUGGCGUAAUGGUUACGCGUCUCCCUCCCAAGGAGAACACUGCGGGUUCGAGUCCCGUACGGAACG | 0.592 |
| GUUCCGUUGGCGUAAUGGUUACGCGACUCCCUCCUAAGGAGAAGACUGCGGGUUCGAGUCCUGUACGGAACG | 0.542 |
| GUUCCGUUGGCGUAAUGGUUACGCGUCUCCCUCCUAACGAGAAGACUGAGGGUUCGAGUCCCGUACGGAACG | ≤ 0.5 |
| GUUCCGUUGGCGUAAUGGUUACGCGUCUCCCUCCUAAGGAGAAGACUGCGGGUUCGAGUGCCGUACGGAACG | 0.691 |

| Variant | yeast fitness |
| --- | --- |
| GUUCCGUUGGCGUAAUGGUUACACGUCUCCCUCCUUAGGAGAAGACUGCGGGUUCGAGUCCCGUUCGGAACG | ≤ 0.5 |
| GUUCCGUUGGCGUAAUGGUUACGCGUCUCCCUCCUAACGAGAAGCCUGCGGGUUCGAGUGCCGUACGGAACG | ≤ 0.5 |
| GUUCCGUUGGCGUAAUGGUUACACGUCUCCCUCCUUAGGAGAAGACUGCGGGUUCGAGUCCCGUACGGAACG | 0.515 |
| GUUCCGUUGGCGUAAUGGUUACGCGUCUCCCUCCUAAGGAGAAGACUGCGGGUUCGAGUCCGGUACGGAACG | 0.682 |
| GUUCCGUUGGCGUAAUGGUUACGCGUCUCCCUCCAAAGGAGAAGAGUGUGGGUUCGAGUCCCGUACGGAACG | ≤ 0.5 |
| GUUCCGUUGGCGUAAUGGUUACGCGUCUCCCUCCUAACGAGAAGAAUGCGGGUUCGAGUCCCGUACGGAACG | ≤ 0.5 |
| GUUCCGUUGGCGUAAUGGUUACGCGUCGCCCGCGUAAGGAGAAGACUGCGGGUUCGAGUCCCGUAUGGAACG | ≤ 0.5 |
| GUUCCGUUGGCGUAAUGGUUACGCGUCUCCCUCCUAAGGAGAAGACUGCGGGUUCGAGUCUCGUAUGGAACG | 0.559 |
| GUUCCGUUGGCGUAAUGGUUACGCCUCUCCCUCCUAGGGAGAAGACUGCGGGUUCGAGUGGCGUACGGAUCG | ≤ 0.5 |
| GUUCCGUUGGCGUAAUGGUUACGCGUCUCCCUCCUAAGGAGAAGACUGCAGGUUCGAGUCCCGUACGCAACG | ≤ 0.5 |
| GUUCCGUUGGCGUAAUGGUUACGCGUCUCCCUCCUAAGGAGAAGACUGCGGGUUCGAGUCCCGUACAGAGCG | 0.882 |
| GUUCCGUUGGCGUAAUGGUUACGCGUCUCCCUCCUAAGGAGAAAACUGCGGGUUCGAGUACCGUACGGAACG | ≤ 0.5 |
| GUUCCGUUGGCGUAAUGGUUACGCGUCUCCCUCCUAAGCAGAAGACUGCGGGUUCGAGUCCCGUACGGAACG | 0.81 |
| GUUCCGUUGGCGUAAUGGUUACGCAUCUCCCUCCUAAGGAGAAGACUGGGGGUUCGAGUCCCGUACGGAACG | 0.619 |
| GUUCCGUUGGCGUAAUGGUUACGCGCCUCCCUCCUAAGGAGAAGACUGCGGGUUCGAGUCCCGUACGGAACG | 0.89 |
| GUUCCGUUGGCGUAAUGGUUACGCGUCCCCCUCCUAAGGAGAAGACUGCGGGUUCGAGUCCCGUACGGAACG | 0.934 |
| GUUCCGUUGGCGUAAUGGUUACGCCUCUCCCUCCUAGGGAGAAGACUGCGGGUUCGAGUGGCGUACGGAACG | 0.561 |
| GUUCCGUUGGCGUAAUGGUUACGCGUCUCCCUCCUAAGGAGAAGACUGCGGGUUCGAGUCCCCUACGGAACG | 0.649 |
| GUUCCGUUGGCGUAAUGGUUACGCGUCUCCCUCCUAAGGAGAAGACUACGGGUUCGAGUCCCGUACGGAACG | 0.922 |
| GUUCCGUUGGCGUAAUGGUUACGCGUCUCCCUCCUAAGGAGAAGACUGCGGGUUCGAGUCCCGUACGACACG | 0.639 |
| GUUCCGUUGGCGUAAUGGUUACGCGUCUCCCUCCUAAGGACAAGACUGCGGGUUCCAGUCCCGUACGGAACG | 0.574 |
| GUUCCGUUGGCGUAAUGGUUACGCGUCUCCCUCCUAAGGAGAAGACUGCGGGUUCGAGUCCUGUACGGCACG | 0.686 |
| GUUCCGUUGGCGUAAUGGUUACGCGUCUCCCUCCUAAGGAGAAGACUGCGGGUUCGAGUCGCGUACGGAACG | 0.712 |
| GUUCCGUUGGCGUAAUGGUUACGCGUCUCCCUCCUAAGGAGAAGACUGCGGGUUCGAGUCACGUACGGAACG | 0.646 |
| GUUCCGUUGGCGUAAUGGUUACACGUCUCCCUCCUAAGGAGAAGACUGCGGGUUCGAGUCCCGUAUGGAACG | 0.55 |
